Data taken from ChEMBL document CHEMBL1142589, “Steroidal alkaloids from the bulbs of Fritillaria puqiensis” (2005).
Calls of active or inactive are those of the source. The calls are words filed in the database; no cut-off is given here.

Key:
Mus musculus [1] = test: Antitussive activity in ammonia liquor-induced mouse assessed as number of cough times at 10 mg/kg, po daily for 3 consecutive days administered before ammonia liquor induction measured for 3 mins; format: functional
How it was run: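 Mice were dosed for three days, with vehicle 0.5% sodium carboxymethyl cellulose at 0.2 mL/mouse; codeine 10 mg/kg served as positive control. On day 3, 2 h post-dose, each mouse was placed in a glass chamber and exposed for 5 s to 28% NH4OH aerosol nebulised by compressed air at about 400 mmHg. Coughs were counted over 3 min from spray onset; n = 10, mean ± SD.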

Mus musculus [2] = test: Antitussive activity in ammonia liquor-induced mouse assessed as number of cough times at 5 mg/kg, po daily for 3 consecutive days administered before ammonia liquor induction measured for 3 mins; format: functional
How it was run: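 Mice were dosed in 0.5% sodium carboxymethyl cellulose vehicle (0.2 mL/mouse). On day 3, 2 h after dosing, they were placed in a glass chamber and exposed for 5 s to 28% NH₄OH aerosol, nebulized with compressed air at about 400 mmHg. Coughs were counted over 3 min from spray start. Codeine 10 mg/kg was the positive control and vehicle the negative control. n = 10, mean ± SD.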

A549 [3] = test: Antitumor activity against human A549 cells at 0.1 uM by MTT assay; format: functional, cell-based
How it was run: (§1)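 MTT growth-inhibition assay on human A549, BGC-823, SMMC-7721 and HL-60 cancer cells. Each compound was tested at 1×10^-7, 1×10^-6 and 1×10^-5 mol/L. Percent inhibition was calculated relative to untreated cells.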

BGC-823 [4] = test: Antitumor activity against human BGC-823 cells at 0.1 uM by MTT assay; format: functional, cell-based; how it was run: as §1
SMMC-7721 [5] = test: Antitumor activity against human SMMC7721 cells at 0.1 uM by MTT assay; format: functional, cell-based; how it was run: as §1
HL-60 [6] = test: Antitumor activity against human HL-60 cells at 0.1 uM by MTT assay; format: functional, cell-based; how it was run: as §1
A549 [7] = test: Antitumor activity against human A549 cells at 1 uM by MTT assay; format: functional, cell-based; how it was run: as §1
BGC-823 [8] = test: Antitumor activity against human BGC-823 cells at 1 uM by MTT assay; format: functional, cell-based; how it was run: as §1
SMMC-7721 [9] = test: Antitumor activity against human SMMC7721 cells at 1 uM by MTT assay; format: functional, cell-based; how it was run: as §1
HL-60 [10] = test: Antitumor activity against human HL-60 cells at 1 uM by MTT assay; format: functional, cell-based; how it was run: as §1
HL-60 [11] = test: Antitumor activity against human HL-60 cells at 10 uM by MTT assay; format: functional
How it was run: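 HL-60 cells were tested by MTT assay at 1×10^-7, 1×10^-6 and 1×10^-5 mol/L of each compound. Percent growth inhibition was calculated relative to untreated cells.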

| SMILES | Activity (Mus musculus [1]) | Activity (Mus musculus [2]) | Activity (A549 [3]) | Activity (BGC-823 [4]) | Activity (SMMC-7721 [5]) | Activity (HL-60 [6]) | Activity (A549 [7]) | Activity (BGC-823 [8]) | Activity (SMMC-7721 [9]) | Activity (HL-60 [10]) | Activity (HL-60 [11]) [%] |
| --- | --- | --- | --- | --- | --- | --- | --- | --- | --- | --- | --- |
| C[C@H]1CC[C@H]([C@@H](C)[C@H]2CC[C@H]3[C@@H]4CC(=O)[C@H]5C[C@@H](O)CC[C@]5(C)[C@H]4CC[C@]23C)NC1 | 18 | 23 | inactive | inactive | inactive | inactive | inactive | inactive | inactive | inactive | 51 |
| CC1=C2C[C@H]3[C@@H](C[C@@H](O)[C@H]4C[C@@H](O)CC[C@@]43C)[C@@H]2CC[C@@H]1[C@@H](C)[C@@H]1[C@H](O)C[C@@H](C)CN1C (relative stereo) [PUQIENINE A] | 14 | 18 | inactive | inactive | inactive | inactive | inactive | inactive | inactive | inactive |  |
| CC1=C2C[C@H]3[C@@H](CC(=O)[C@H]4C[C@@H](O)CC[C@@]43C)[C@@H]2CC[C@@H]1[C@@H](C)[C@@H]1[C@H](O)C[C@@H](C)CN1C (relative stereo) [PUQIENINE B] | 10 | 12 | inactive | inactive | inactive | inactive | inactive | inactive | inactive | inactive |  |
| COc1ccc2c3c1O[C@H]1[C@@H](O)C=C[C@H]4[C@@H](C2)N(C)CC[C@@]341 [CODEINE] | 5 |  |  |  |  |  |  |  |  |  |  |
| C[C@@H]1CC[C@@H]([C@@H](C)[C@@H]2CC[C@H]3[C@@H]4CC(=O)[C@H]5C[C@@H](O)CC[C@]5(C)[C@H]4CC[C@]23C)N(C)C1 [PUQIETINONE] | 11 | 17 |  |  |  |  |  |  |  |  |  |
| C[C@H]1CC[C@H]([C@@H](C)[C@H]2CC[C@H]3[C@@H]4CC(=O)[C@H]5C[C@@H](O[C@@H]6O[C@H](CO)[C@@H](O)[C@H](O)[C@H]6O)CC[C@]5(C)[C@H]4CC[C@]23C)N(C)C1 [PUQIETINONOSIDE] | 13 | 17 | inactive | inactive | inactive | inactive | inactive | inactive | inactive | inactive |  |
